In ChEMBL document CHEMBL1133122, “Hypocholesterolemic and hypolipidemic activity of some novel morpholine derivatives with antioxidant activity” (J Med Chem, 2000):

Columns and labels:
Assay type in all cases: functional
Rattus norvegicus [1] = assay: Percent decrease in Total Low density lipoproteins was determined after intraperitoneal administration of a dose of 56 uM/kg
In short: (§1)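 Hyperlipidemia induced in male Fischer-344 rats (230-280 g) by Triton WR 1339 in aqueous solution, 200 mg/kg ip. 1 h later the compound (28 or 56 µmol/kg, in saline) or saline alone was given ip; at 56 µmol/kg, dosing was twice in 24 h. After 24 h, aortic blood was drawn for plasma total cholesterol, LDL and triglycerides, expressed as % decrease. 4-6 rats per group; Student's t-test.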

Rattus norvegicus [2] = assay: Percent decrease in Total Triglycerides was determined after intraperitoneal administration of a dose of 56 uM/kg; in short: as §1
Rattus norvegicus [3] = assay: Percent decrease in Total cholesterol was determined after intraperitoneal administration of a dose of 56 uM/kg; in short: as §1
Rattus norvegicus [4] = assay: Percent decrease in Total cholesterol was determined after intraperitoneal uM/kg; in short: as §1
Rattus norvegicus [5] = assay: Percent decrease in Total Triglycerides was determined after intraperitoneal uM/kg; in short: as §1
Rattus norvegicus [6] = assay: Percent decrease in Total Low density lipoproteins was determined after intraperitoneal uM/kg; Not significant; in short: as §1
Rattus norvegicus [7] = assay: Percent decrease in Total Low density lipoproteins was determined after intraperitoneal uM/kg; in short: as §1
Rattus norvegicus [8] = assay: Percent decrease in Total Low density lipoproteins was determined after intraperitoneal administration of a dose of 56 umol/kg; in short: as §1

Compound | Decrease (Rattus norvegicus [1]) | Decrease (Rattus norvegicus [2]) | Decrease (Rattus norvegicus [3]) | Decrease (Rattus norvegicus [4]) | Decrease (Rattus norvegicus [5]) | Decrease (Rattus norvegicus [6]) | Decrease (Rattus norvegicus [7]) | Decrease (Rattus norvegicus [8])
CCOC1(c2ccc(-c3ccccc3)cc2)CN(C)CCO1.Cl (stereo unspecified) | 22% | 39% | 30% | – | – | – | – | –
CCCOC1(c2ccc(-c3ccccc3)cc2)CN2CCCCC2CO1.Cl (stereo unspecified) | – | – | – | 36% | 34% | 17% | – | –
CC(C)(Sc1cc(C(C)(C)C)c(O)c(C(C)(C)C)c1)Sc1cc(C(C)(C)C)c(O)c(C(C)(C)C)c1 [PROBUCOL] | 18% | 11% | 18% | – | – | – | – | –
CN1CC(O)(c2ccc(-c3ccccc3)cc2)OC2CCCCC21 (stereo unspecified) | – | – | – | 54% | 49% | – | 51% | –
OC1(c2ccc(-c3ccccc3)cc2)CN2CCCCC2CO1 (stereo unspecified) | – | – | – | 22% | 20% | – | 51% | –
CN1CCOC(O)(c2ccc(-c3ccccc3)cc2)C1.Cl (stereo unspecified) | 32% | 42% | 32% | – | – | – | – | –
CCCOC1(c2ccc(-c3ccccc3)cc2)CN(C)C2CCCCC2O1.Cl (stereo unspecified) | – | – | – | 50% | 41% | – | – | 28%
